Measured values taken from ChEMBL document CHEMBL4118270, “Synthesis, in vitro and in silico studies of novel potent urease inhibitors: N-[4-({5-[(3-Un/substituted-anilino-3-oxopropyl)sulfanyl]-1,3,4-oxadiazol-2-yl}methyl)-1,3-thiazol-2-yl]benzamides” (Bioorg Med Chem, 2018).
pIC50: −log10 of the molar value.

Key:
Urease = Urease (Helicobacter pylori, UniProt Q0PXQ5); assay: Inhibition of Campylobacter pylori urease preincubated for 5 mins followed by urea addition measured after 10 mins by Berthelot assay
Outline: (§1)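 Modified Berthelot assay in pH 7.0 phosphate buffer. Sample and enzyme (0.135 units) are pre-incubated 5 min at 37 °C. Urea (20 mM stock) is added and incubated 10 min at 37 °C. […] IC50 is fitted from dilution series. Mean ± SEM, n = 3.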

[1] = target: Urease (Helicobacter pylori) (UniProt Q0PXQ5); assay: Inhibition of Campylobacter pylori urease preincubated for 5 mins followed by urea addition measured after 10 mins by Berthelot assay relative to control; parameters: concentration or dose not given beside the values; outline: as §1
Urease (Helicobacter pylori), sequence (Q0PXQ5 as listed by the source): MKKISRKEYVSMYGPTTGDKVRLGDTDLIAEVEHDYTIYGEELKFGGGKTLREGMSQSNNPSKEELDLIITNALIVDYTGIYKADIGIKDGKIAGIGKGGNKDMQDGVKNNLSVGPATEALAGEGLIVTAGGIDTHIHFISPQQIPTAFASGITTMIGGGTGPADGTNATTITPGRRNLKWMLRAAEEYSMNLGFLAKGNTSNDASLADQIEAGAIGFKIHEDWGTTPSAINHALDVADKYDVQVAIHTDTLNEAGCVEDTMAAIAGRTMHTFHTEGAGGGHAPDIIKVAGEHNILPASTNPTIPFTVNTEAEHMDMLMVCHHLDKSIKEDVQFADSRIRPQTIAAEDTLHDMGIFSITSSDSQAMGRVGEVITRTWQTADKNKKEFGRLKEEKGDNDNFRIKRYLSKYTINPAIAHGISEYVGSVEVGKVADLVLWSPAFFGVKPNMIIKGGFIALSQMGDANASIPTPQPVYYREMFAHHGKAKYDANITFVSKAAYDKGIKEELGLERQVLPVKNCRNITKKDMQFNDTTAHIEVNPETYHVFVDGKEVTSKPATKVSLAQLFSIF

Urease, sequence (Q0PXQ5 whole entry): as the sequence (Q0PXQ5 as listed by the source) above

Structure (SMILES)	pIC50 (Urease)	inhibition [1] [%]
Cc1cccc(NC(=O)CCSc2nnc(Cc3csc(NC(=O)c4ccccc4)n3)o2)c1	4.91	84.8
Cc1ccc(NC(=O)CCSc2nnc(Cc3csc(NC(=O)c4ccccc4)n3)o2)cc1	4.53	76.4
Cc1ccc(NC(=O)CCSc2nnc(Cc3csc(NC(=O)c4ccccc4)n3)o2)cc1C	4.47	76.5
CCOc1ccc(NC(=O)CCSc2nnc(Cc3csc(NC(=O)c4ccccc4)n3)o2)cc1	4.63	88.8
NC(N)=S [THIOUREA]	4.68	
Cc1cc(C)cc(NC(=O)CCSc2nnc(Cc3csc(NC(=O)c4ccccc4)n3)o2)c1	4.28	64.8
CCc1ccc(NC(=O)CCSc2nnc(Cc3csc(NC(=O)c4ccccc4)n3)o2)cc1	4.36	74.2
Cc1ccc(C)c(NC(=O)CCSc2nnc(Cc3csc(NC(=O)c4ccccc4)n3)o2)c1	4.82	77.9
O=C(CCSc1nnc(Cc2csc(NC(=O)c3ccccc3)n2)o1)Nc1ccccc1	5.53	98.5
Cc1cccc(C)c1NC(=O)CCSc1nnc(Cc2csc(NC(=O)c3ccccc3)n2)o1	5.55	98.5
Cc1ccccc1NC(=O)CCSc1nnc(Cc2csc(NC(=O)c3ccccc3)n2)o1	5.13	98.2
CCc1ccccc1NC(=O)CCSc1nnc(Cc2csc(NC(=O)c3ccccc3)n2)o1	5.59	98.7
Cc1cccc(NC(=O)CCSc2nnc(Cc3csc(NC(=O)c4ccccc4)n3)o2)c1C	4.32	69.8
